Experimental findings from ChEMBL document CHEMBL1154414, “In vitro and in vivo activities of T-705 against arenavirus and bunyavirus infections” (Antimicrob Agents Chemother, 2007) are described below.

Molecules are shown by their SMILES. Calls of active or inactive are those of the source. No cut-off for these calls is given here.

For assay [1], the system named is Punta Toro virus. In words: Antiviral activity against Punta Toro virus Adames infected Syrian golden hamster assessed as mean day of death at 30 mg/kg, po twice daily for 6 days administered 4 hrs before viral challenge. It is filed as functional. Put shortly:
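Hamsters (groups of 15, placebo 25-30) were challenged subcutaneously with 50 PFU and dosed twice daily by oral gavage in 0.4% CMC vehicle.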

Assay [2] relates to Punta Toro virus. The assay can be described thus: Antiviral activity against 500 PFU Punta Toro virus Adames infected C57BL/6 mouse assessed as mean viral titer per 0.1 mL of serum at 200 mg/kg, po twice daily administered 4 hrs before viral challenge measured on day 4 of viral infection. Type of assay: functional. Summed up: (§1)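 Mice were infected subcutaneously with PTV and dosed by oral gavage twice daily; 5 per group (10 placebo) were killed on day 3 or 4. Liver homogenate or serum was serially diluted onto triplicate LLC-MK2 monolayers, and CPE was read 6–8 days later. 50% endpoints gave log10 CCID50 per 0.1 g liver or 0.1 ml serum. Detection range was 2.8–9.5; undetectable samples were assigned <2.8.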

Assay [3] deals with Pichinde virus. In words: Antiviral activity against Pichinde virus An 4763 infected Syrian golden hamster assessed as inhibition of liver damage at 20 mg/kg, po twice daily for 7 days administered 24 hrs post viral-challenge measured on day 7 of viral infection. Type of assay: functional, organism-based. Also noted: dose 20 mg/kg.
The test system of assay [4] is Punta Toro virus. The assay can be described thus: Antiviral activity against 500 PFU Punta Toro virus Adames infected C57BL/6 mouse assessed as animals with detectable virus level in liver at 200 mg/kg, po twice daily administered 4 hrs before viral challenge measured on day 4 of viral infection. It is filed as functional. Summed up:
(§2)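 T-705 was suspended in 0.4% carboxymethylcellulose and given by oral gavage twice daily. Mice were infected subcutaneously with PTV. Five mice per group (10 placebo) were sacrificed on day 3 or 4. Liver homogenate or serum was serially diluted onto triplicate LLC-MK2 monolayers, and CPE was read at 6–8 days. The detection limit was 2.8 log10 CCID50 per 0.1 g liver or 0.1 ml serum.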

Assay [5] concerns La Crosse virus. The assay can be described thus: Antiviral activity against La Crosse virus assessed as reduction of 1 log10 unit viral titer yields after 3 to 5 days. It is filed as functional.
For assay [6], the system named is Pichinde virus. The assay can be described thus: Antiviral activity against Pichinde virus An 4763 infected Syrian golden hamster assessed as mean serum ALT levels at 15 mg/kg, po twice daily for 7 days administered 4 hrs before viral-challenge measured on day 7 of viral infection. It is filed as functional.
The subject of assay [7] is Pichinde virus. In words: Antiviral activity against Pichinde virus An 4763 infected Syrian golden hamster assessed as mean day of death at 20 mg/kg, po twice daily for 7 days administered 72 hrs post viral-challenge measured on day 7 of viral infection. Type of assay: functional. Put shortly:
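Groups of 15 hamsters (placebo 25-30) were challenged intraperitoneally (bilateral, 65 PFU) and dosed twice daily by oral gavage in 0.4% CMC for 5 to 7 days.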

The subject of assay [8] is Punta Toro virus. In words: Antiviral activity against Punta Toro virus Adames infected Syrian golden hamster assessed as animals with detectable virus level in serum at 60 mg/kg, po twice daily administered 4 hrs before viral challenge measured on day 4 of viral infection. It is filed as functional.
Assay [9] relates to Pichinde virus. The assay can be described thus: Antiviral activity against Pichinde virus An 4763 infected Syrian golden hamster assessed as animals with detectable virus level in serum at 15 mg/kg, po twice daily for 7 days administered 4 hrs before viral-challenge measured on day 7 of viral infection. It is filed as functional. Put shortly:
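Hamsters (groups of 15, placebo 25-30) were dosed orally by gavage twice daily (drug suspended in 0.4% CMC) after bilateral intraperitoneal challenge with 65 PFU. Five per group were killed on day 7. Liver homogenate or serum was serially diluted onto triplicate B-SC-1 wells, CPE was read at 6-8 days, and the 50% endpoint was taken. Range was 2.8-9.5 log10 CCID50/0.1 g or 0.1 ml, with undetectable assigned <2.8.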

Assay [10] concerns Punta Toro virus. In words: Antiviral activity against 500 PFU Punta Toro virus Adames infected C57BL/6 mouse assessed as mean viral titer per 0.1 mL of serum at 25 mg/kg, po twice daily administered 4 hrs before viral challenge measured on day 4 of viral infection. Type of assay: functional. Put shortly: as §1
The subject of assay [11] is Punta Toro virus. In words: Antiviral activity against 500 PFU Punta Toro virus Adames infected C57BL/6 mouse assessed as animals with detectable virus level in serum at 5 mg/kg, po twice daily administered 4 hrs before viral challenge measured on day 3 of viral infection. Type of assay: functional. Summed up:
as §2

Assay [12] relates to Tacaribe virus. The assay can be described thus: Antiviral activity against Tacaribe virus TRVL11573 assessed as reduction of 1 log10 unit viral titer yields after 7 to 8 days. The note with it: Mammarenavirus tacaribeense. It is filed as functional.
The subject of assay [13] is Punta Toro virus. The assay can be described thus: Antiviral activity against Punta Toro virus Adames infected Syrian golden hamster assessed as mean serum ALT levels at 60 mg/kg, po twice daily administered 4 hrs before viral challenge measured on day 4 of viral infection. Type of assay: functional.
In assay [14] the test system is Enterovirus C. In words: Antiviral activity against Poliovirus. It is filed as functional, organism-based.
The test system of assay [15] is Punta Toro virus. The assay can be described thus: Antiviral activity against 500 PFU Punta Toro virus Adames infected C57BL/6 mouse assessed as animals with detectable virus level in liver at 10 mg/kg, po twice daily administered 24 hrs post viral challenge measured on day 3 of viral infection. Type of assay: functional. Put shortly:
as §2

The test system of assay [16] is Punta Toro virus. In words: Antiviral activity against 500 PFU Punta Toro virus Adames infected C57BL/6 mouse assessed as animals with detectable virus level in liver at 100 mg/kg, po twice daily administered 4 hrs before viral challenge measured on day 4 of viral infection. Type of assay: functional. Summed up: as §2
Assay [17] has as its system Pichinde virus. The assay can be described thus: Antiviral activity against Pichinde virus An 4763 infected Syrian golden hamster assessed as animals with detectable virus level in liver at 30 mg/kg, po twice daily for 7 days administered 4 hrs before viral-challenge measured on day 7 of viral infection. It is filed as functional.
For assay [18], the system named is Punta Toro virus. The assay can be described thus: Antiviral activity against 500 PFU Punta Toro virus Adames infected C57BL/6 mouse assessed as mean viral titer per 0.1 g of liver at 75 mg/kg, po administered 4 hrs before viral challenge measured on day 4 of viral infection. It is filed as functional. Put shortly:
as §1

In assay [19] the test system is Punta Toro virus. In words: Antiviral activity against Punta Toro virus Adames infected Syrian golden hamster assessed as animals with detectable virus level in serum at 30 mg/kg, […] measured on day 4 of viral infection. Type of assay: functional. The note with it: route oral.
For assay [20], the system named is Punta Toro virus. The assay can be described thus: Antiviral activity against 500 PFU Punta Toro virus Adames infected C57BL/6 mouse assessed as survival at 50 mg/kg, po twice daily for 5 days administered 4 hrs before viral challenge. Type of assay: functional, organism-based. Also on record: dose 50 mg/kg. Put shortly: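 PTV was inoculated subcutaneously into mice in groups of 15 (25–30 placebo). Dosing was by oral gavage twice daily for 5–7 days, with T-705 suspended in 0.4% CMC and ribavirin in saline. Remaining animals were observed 21–28 days for survival and day of death. Test doses had first been checked for tolerance in uninfected animals.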

For assay [21], the system named is Punta Toro virus. In words: Antiviral activity against 5000 PFU Punta Toro virus Adames infected C57BL/6 mouse assessed as animals with detectable virus level in liver at 10 mg/kg, po twice daily administered 24 hrs post viral challenge measured on day 3 of viral infection. Type of assay: functional. Put shortly: as §1
The subject of assay [22] is Respiratory syncytial virus. The assay can be described thus: Antiviral activity against Respiratory syncytial virus. Type of assay: functional, organism-based. The note with it: human respiratory syncytial virus.
Assay [23] relates to Punta Toro virus. The assay can be described thus: Antiviral activity against 500 PFU Punta Toro virus Adames infected C57BL/6 mouse assessed as inhibition of liver damage at 200 mg/kg, po twice daily administered 4 hrs before viral challenge measured on day 4 of viral infection. Also noted: dose 200 mg/kg. Type of assay: functional, organism-based. Put shortly: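 Mice were infected with PTV subcutaneously and dosed by oral gavage twice daily (0.4% CMC vehicle). Five animals per group (10 placebo) were sacrificed on day 3 or 4. Livers were scored 0–4 for hepatic icterus, where 0 is normal and 4 is maximal yellow coloration.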

Assay [24] deals with Pichinde virus. The assay can be described thus: Antiviral activity against Pichinde virus An 4763 infected Syrian golden hamster assessed as survival at 20 mg/kg, po twice daily for 7 days administered 72 hrs post viral-challenge. Type of assay: functional.

Turning to `NC(=O)c1nc(F)cnc1O` [FAVIPIRAVIR], the Activity in [1] stood at 6 days; in assay [4] it was 0%; in [6], 1220 IU/L; in assay [7], 8.1 days; in [8] it was 20%; in assay [9] it was 80%. Moreover, the Activity turned out to be 100% in assay [11]; 17 IU/L in assay [13]; 0% in assay [15]; 0% in assay [16]; 100% in [17]; 40% in assay [19]. In addition, the Activity in assay [21] worked out at 20%. The values for the log10CCID50 in assay [2], in assay [10] and in [18] were <2.8, <3.3 and <2.8, respectively. Further, the outcome in assay [3], in assay [20] and in assay [23] was Active. Also, the EC90 (in general, the concentration needed for an effect of 90%) in [5] worked out at 7 µM; in [12], 6 µM. Besides, the values for the EC50 in assay [14] and in assay [22] were 31 µM and 261 µM, respectively.

Regarding `NC(=O)c1ncn([C@@H]2O[C@H](CO)[C@@H](O)[C@H]2O)n1` [RIBAVIRIN], the Activity in assay [1] turned out to be 13.3 days; in assay [7], 18.3 days; in [15] it was 20%; in assay [19] it was 0%; in assay [21], 0%. Besides, in assay [24], the Efficacy was 60%.
